The source of these data is ChEMBL document CHEMBL1821664, “Sulfonamides as a new scaffold for hypoxia inducible factor pathway inhibitors” (Bioorg Med Chem Lett, 2011).

Assay [1] has as its target T1, Hypoxia inducible factors; HIF-1-alpha, HIF-2-alpha (Homo sapiens, UniProt Q16665+Q99814). The assay can be described thus: Inhibition of hypoxia-induced HIF1 activation in human LN229 cells expressing HRE-AP reporter gene assessed as HRE remaining activity at 10 uM preincubated for 1 hr under normoxia condition followed by 24 hrs incubation under hypoxia condition by alkaline phosphatase reporter assay relative to control. Type of assay: cell-based. The procedure, abridged:
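LN229-HRE-AP cells pre-treated 1 h with compound or vehicle (1% DMSO), then 24 h in 1% O2 hypoxia incubator; cells lysed and alkaline phosphatase activity measured. Hits were compounds reducing hypoxic AP induction >50%; single assay.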
In general terms: In a reporter assay the amount or activity of a reporter protein is the signal.

The target in assay [2] is T1, Hypoxia inducible factors; HIF-1-alpha, HIF-2-alpha. Briefly: Inhibition of hypoxia-induced HIF1 activation in human LN229 cells expressing HRE-AP reporter gene at 10 uM preincubated for 1 hr under normoxia condition followed by 24 hrs incubation under hypoxia condition by HRE-luciferase reporter assay relative to control; values are per cent of control.
Assay [3] shares this target. Briefly: Inhibition of hypoxia-induced HIF1 activation in human LN229 cells expressing HRE-AP reporter gene at 5 uM preincubated for 1 hr under normoxia condition followed by 24 hrs incubation under hypoxia condition by HRE-luciferase reporter assay relative to control; values are per cent of control.
The target is the same in assay [4]. Briefly: Inhibition of hypoxia-induced HIF1 activation in human LN229 cells expressing HRE-AP reporter gene at 2.5 uM preincubated for 1 hr under normoxia condition followed by 24 hrs incubation under hypoxia condition by HRE-luciferase reporter assay relative to control; values are per cent of control.

With `Cc1ccc(S(=O)(=O)N(Cc2ccc3c(c2)C=CC(C)(C)O3)C(C)C)cc1`, in assay [1], the Activity amounted to 55%.
In the case of `CC1(C)C=Cc2cc(C(O)c3cn(C(C)(C)C)nn3)ccc2O1` (centres undefined), in assay [1], the Activity worked out at 90.7%.
Consider `CC1(C)C=Cc2cc(CN(C3CCCCC3)S(=O)(=O)c3cccc4ccccc34)ccc2O1`, for which the figures for the residual activity in assay [2], in assay [3] and in assay [4] were 37%, 37% and 68%, respectively.
For the compound `COc1c(CN(c2ccccc2)S(=O)(=O)c2ccc([N+](=O)[O-])cc2)ccc2c1OC(C)(C)C=C2`, in assay [1], the Activity amounted to 72.4%.
On the same count and under the same terms, next, `CC(c1ccc2c(c1)C=CC(C)(C)O2)n1cnc2ncccc21` (centres undefined): 76.9%; `CC(C)N(Cc1ccc2c(c1)C=CC(C)(C)O2)S(=O)(=O)c1ccc([N+](=O)[O-])cc1`: 43.2%.
Regarding `CC(C)CN(Cc1ccc2c(c1)C=CC(C)(C)O2)S(=O)(=O)c1ccc(Oc2c(Cl)cccc2[N+](=O)[O-])cc1`, the residual activity in assay [2] came out at 24%; in assay [3], 23%; in assay [4], 34%.
In the case of `COc1c(CN(Cc2ccccc2)S(=O)(=O)c2ccc([N+](=O)[O-])cc2)ccc2c1OC(C)(C)C=C2`, in assay [1], the Activity was found to be 62.2%.
On the same count and under the same terms, under `CC1(C)C=Cc2cc(C(c3ccccc3)n3cnc4ncccc43)ccc2O1` (centres undefined) stands 83.5%.
As for `CC1(C)C=Cc2cc(CN(c3ccccc3)S(=O)(=O)c3ccc(Br)cc3OC(F)(F)F)ccc2O1`, the residual activity came to 35% in assay [2], 56% in assay [3] and 53% in assay [4].
In the case of `CC1(C)C=Cc2cc(C(O)n3cc(-c4ccccc4)nn3)ccc2O1` (centres undefined), the Activity in assay [1] came to 106%.
The same measure, in the same setting: under `COc1c(CN(C(=O)c2cccs2)c2ccccc2)ccc2c1OC(C)(C)C=C2` stands 61.8%.
Regarding `CC(C)CN(Cc1ccc2c(c1)C=CC(C)(C)O2)S(=O)(=O)c1ccc(Br)cc1OC(F)(F)F`, the figures for the residual activity in assay [2], in assay [3] and in assay [4] were 24%, 57% and 49%, respectively.
For the compound `CC1(C)C=Cc2cc(C(O)c3cn(C45CC6CC(CC(C6)C4)C5)nn3)ccc2O1` (centres undefined), the Activity in assay [1] stood at 101%.
The same measure, in the same setting: under `COc1c(CN(C(C)=O)c2ccccc2)ccc2c1OC(C)(C)C=C2` stands 108%; under `COc1ccc(S(=O)(=O)N(Cc2ccccc2)Cc2ccc3c(c2OC)OC(C)(C)C=C3)cc1OC`, 68.5%.
In the case of `COc1c(C(C)n2ccnc2)ccc2c1C=CC(C)(C)O2` (centres undefined), the Activity in assay [1] is 104%.
Same read-out and setting: next, `COc1c(CN(c2ccccc2)S(=O)(=O)c2cc(Cl)ccc2Cl)ccc2c1OC(C)(C)C=C2`: 51.5%; `COc1c(CN(c2ccccc2)S(=O)(=O)c2ccc(C)cc2)ccc2c1OC(C)(C)C=C2`: 58.4%.
As for `COc1ccc(Cl)cc1S(=O)(=O)N(Cc1ccc2c(c1)C=CC(C)(C)O2)c1ccccc1`, the residual activity came to 28% in assay [2], 56% in assay [3] and 61% in assay [4].
On to `CC(=O)N(Cc1ccc2c(c1)C=CC(C)(C)O2)C(C)C`, for which, in assay [1], the Activity was determined as 105%.
`COc1c(CN(Cc2ccccc2)S(=O)(=O)c2ccc(C)cc2)ccc2c1OC(C)(C)C=C2`: the Activity in assay [1] was 40.4%.
With `CC1(C)C=Cc2cc(CN(C3CCCCC3)S(=O)(=O)c3ccc(Oc4c(Cl)cccc4[N+](=O)[O-])cc3)ccc2O1`, the residual activity in assay [2] was 49%; in assay [3], 49%; in assay [4], 73%.
Take `COc1c(CN(Cc2ccccc2)S(=O)(=O)c2cc(Cl)ccc2Cl)ccc2c1OC(C)(C)C=C2`: the Activity in assay [1] came out at 35%.
For the compound `CC(C)N(Cc1ccc2c(c1)C=CC(C)(C)O2)C(=O)c1ccc(Br)cc1`, the Activity in assay [1] turned out to be 63.9%.
`COc1ccc(S(=O)(=O)N(Cc2ccc3c(c2)C=CC(C)(C)O3)c2ccccc2)c(OC)c1`: the residual activity in assay [2] is 31%; in assay [3], 61%; in assay [4], 76%.
On to `COc1c(C(C)n2cnc3cc(Cl)ccc32)ccc2c1C=CC(C)(C)O2` (centres undefined), for which the Activity in assay [1] is 55.7%.
The same measure, in the same setting: under `CCN(CC)C(=O)OCn1cc(C(O)c2ccc3c(c2)C=CC(C)(C)O3)nn1` (centres undefined) stands 97.7%; under `COc1ccc(S(=O)(=O)N(Cc2ccc3c(c2OC)OC(C)(C)C=C3)c2ccccc2)cc1OC`, 48.6%.
The same measure, in the same setting: under `CC(C)N(Cc1ccc2c(c1)C=CC(C)(C)O2)S(=O)(=O)c1cc(Cl)ccc1Cl` stands 41.9%; under `COc1c(C(C(C)C)n2cnc3ncccc32)ccc2c1C=CC(C)(C)O2` (centres undefined), 88.8%.
Take `CC1(C)C=Cc2cc(CN(c3ccccc3)S(=O)(=O)c3cccc4ccccc34)ccc2O1`: the residual activity in assay [2] turned out to be 29%; in assay [3] it was 75%; in assay [4], 55%.
As for `CC1(C)C=Cc2cc(CN(C(=O)c3ccc(Br)cc3)c3ccccc3)ccc2O1`, the Activity in assay [1] was 57.6%.
Still for that read-out and setting: next, `CC1(C)C=Cc2cc(C(c3ccccc3)n3cnc4cc(Cl)ccc43)ccc2O1` (centres undefined): 87.9%.
`CC1(C)C=Cc2cc(CN(C3CCCCC3)S(=O)(=O)c3ccc([N+](=O)[O-])cc3)ccc2O1`: the residual activity in assay [2] came to 33%; in assay [3], 53%; in assay [4], 68%.
Consider `COc1c(C(C)n2cnc3ncccc32)ccc2c1C=CC(C)(C)O2` (centres undefined), for which the Activity in assay [1] came out at 95.7%.
Still for that read-out and setting: under `COc1c(CN(C(=O)c2ccc(Br)cc2)c2ccccc2)ccc2c1OC(C)(C)C=C2` stands 63.2%.
Turning to `CC1(C)C=Cc2cc(/C=N/O)ccc2O1`, in assay [1], the Activity was 91.4%.
Still for that read-out and setting: next, `CC(O)c1ccc2c(c1)C=CC(C)(C)O2` (centres undefined): 94.9%.
Consider `COc1ccc(S(=O)(=O)N(Cc2ccc3c(c2)C=CC(C)(C)O3)C2CCCCC2)cc1OC`, for which the figures for the residual activity in assay [2], in assay [3] and in assay [4] were 4%, 17% and 44%, respectively.
Taken in the same sequence, the figures for `CC1(C)C=Cc2cc(CN(C3CCCCC3)S(=O)(=O)c3cc(Cl)ccc3Cl)ccc2O1` were 24%, 60% and 54%.
Regarding `CCOC(OCC)c1ccc2c(c1OC)OC(C)(C)C=C2`, the Activity in assay [1] amounted to 105%.
On the same count and under the same terms, next, `CC1(C)C=Cc2cc(CN(C(=O)c3cccs3)c3ccccc3)ccc2O1`: 79.1%; `CC1(C)C=Cc2cc(C(O)c3cn(Cc4ccccc4)nn3)ccc2O1` (centres undefined): 88.8%.
Consider `CC(=O)N(Cc1ccc2c(c1)C=CC(C)(C)O2)c1ccccc1`, for which, in assay [1], the Activity amounted to 91.5%.
Still for that read-out and setting: next, `COc1c(CN(Cc2ccccc2)C(C)=O)ccc2c1OC(C)(C)C=C2`: 93.1%.
As for `COc1ccc(S(=O)(=O)N(Cc2ccccc2)Cc2ccc3c(c2)C=CC(C)(C)O3)c(OC)c1`, the residual activity in assay [2] was found to be 20%; in assay [3], 54%; in assay [4], 60%.
Consider `CC1(C)C=Cc2cc(CN(Cc3ccccc3)S(=O)(=O)c3ccc(Oc4c(Cl)cccc4[N+](=O)[O-])cc3)ccc2O1`, for which the values for the residual activity in assay [2], in assay [3] and in assay [4] were 27%, 51% and 54%, respectively.
Taken in the same sequence, the figures for `CC1(C)C=Cc2cc(CN(c3ccccc3)S(=O)(=O)c3ccc(Oc4c(Cl)cccc4[N+](=O)[O-])cc3)ccc2O1` were 27%, 21% and 40%.
In the case of `C=Cc1ccc2c(c1)C=CC(C)(C)O2`, the Activity in assay [1] stood at 98.2%.
In the case of `CC1(C)C=Cc2cc(CN(c3ccccc3)S(=O)(=O)c3ccc([N+](=O)[O-])cc3)ccc2O1`, the residual activity in assay [2] was determined as 50%; in assay [3], 66%; in assay [4], 78%.
Taken in the same sequence, the figures for `COc1ccc(S(=O)(=O)N(Cc2ccccc2)Cc2ccc3c(c2)C=CC(C)(C)O3)cc1OC` were 15%, 26% and 54%.
Regarding `CC1(C)C=Cc2cc(CN(Cc3ccccc3)S(=O)(=O)c3ccc([N+](=O)[O-])cc3)ccc2O1`, the residual activity in assay [2] was 27%; in assay [3] it was 35%; in assay [4], 47%.
As for `COc1c(C(C(C)C)n2ccnc2)ccc2c1C=CC(C)(C)O2` (centres undefined), the Activity in assay [1] is 135%.
For `COc1ccc(Cl)cc1S(=O)(=O)N(Cc1ccccc1)Cc1ccc2c(c1)C=CC(C)(C)O2`, the residual activity in assay [2] was found to be 50%; in assay [3] it was 78%; in assay [4], 66%.
Take `CC(C)N(Cc1ccc2c(c1)C=CC(C)(C)O2)C(=O)c1cccs1`: in assay [1], the Activity stood at 46.2%.
On the same count and under the same terms, next, `COc1ccc(S(=O)(=O)N(Cc2ccc3c(c2)C=CC(C)(C)O3)C(C)C)cc1OC`: 64.7%; `CC(c1ccc2c(c1)C=CC(C)(C)O2)n1ccnc1` (centres undefined): 86.6%; `CC1(C)C=Cc2cc(C(O)c3cn(CCNc4ccc([N+](=O)[O-])c5nonc45)nn3)ccc2O1` (centres undefined): 116%.
Same read-out and setting: next, `COc1c(/C=N/O)ccc2c1OC(C)(C)C=C2`: 89.4%; `CC1(C)C=Cc2cc(C(c3ccccc3)n3ccnc3)ccc2O1` (centres undefined): 88.9%; `CC1(C)C=Cc2cc(C(O)c3cn(CCOc4ccc5ccc(=O)oc5c4)nn3)ccc2O1` (centres undefined): 117%.
Take `COc1c(CN(Cc2ccccc2)C(=O)c2cccs2)ccc2c1OC(C)(C)C=C2`: in assay [1], the Activity came out at 67.5%.
